Bfl-1 A1 inh = caspase 3/7 activation in MEF A1-2A-BIM cells, primary screen, A1 inhibitor project, cell-based, luminescence, HTS; Caspase-Glo 3/7 luminescence, 3 h; percent of clofoctol response, vehicle zero; caspase activation, % (test concentration not listed); 0.066% of 330,000 active;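 active means over half of replicate activation scores above 10%, or exactly half above 10 with the replicate mean above 10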
UPR CHOP act = activators of apoptotic CHOP UPR arm, primary screen, cell-based, CHO-CHOP luciferase reporter, luminescence, uHTS. UPR activation; percent of tunicamycin response over DMSO baseline. activation, % at 10 µM. 0.34% of 330,000 active;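 active means at 10 µM dose, activation of 40% or more, normalized to positive control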;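 further: 100% = tunicamycin at 10 µg/mL and 0% = DMSO alone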
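measured by = luciferase luminescence | assay system = CHO-CHOP cells, stable luciferase reporter of PERK-eIF2a-CHOP signalling | amount = 500 reporter cells seeded per well | timing = 6 h compound exposure at 37 °C after overnight seeding | controls = positive tunicamycin 10 µg/mL, negative DMSO alone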
CHOP inhibitor = inhibitors of CHOP promoter induction, primary screen, cell-based, unfolded protein response, luciferase reporter | CHO-K1 CHOP-promoter luciferase, tunicamycin-induced, 15-18 h | 3.8% of 220,000 active | inhibition, % at 10 µM | AID 2732, 2010;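 active means compounds that reduced the stress-induced luciferase reporter signal by more than about 70% of percent inhibition, limit read from the data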;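 further: 0% = tunicamycin plus vehicle and 100% = wells without tunicamycin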
XBP1 UPR activ = activators of adaptive XBP1 UPR arm, primary screen, cell-based, CHO-XBP1 luciferase reporter, luminescence, uHTS. IRE1-XBP1 UPR activation; percent of tunicamycin response, DMSO as zero. activation, % at 20 µM. 0.33% of 330,000 active. AID 463104, 2010;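 active means versus positive control, 20 µM dose yields 30% or more activation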;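 further: 100% = tunicamycin at 10 µg/mL and 0% = DMSO only wells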
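Assay system: IRE1-XBP1 luciferase reporter CHO line. Input: 1000 cells/well. Buffer or medium: F12 with 10% serum. Doses: 20 µM, 1% DMSO. Times: overnight seeding at 37 °C, 6 h compound treatment at 37 °C. Technique: Steady-Glo luciferase glow luminescence, 10 min after reagent addition.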
CHOP confirm = retest of CHOP induction inhibitors, confirmation, cell-based; shares compounds with CHOP inhibitor; CHO-CHOP promoter luciferase reporter, tunicamycin-induced, luminescence; inhibition, % at 10 µM; 45% of 2,100 active; AID 504437, 2011;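 active means mean of three repeat readings of reporter signal inhibition above a set limit, cut at about 70% in these data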;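 further: 0% = tunicamycin plus vehicle and 100% = wells lacking tunicamycin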
Numbers without * were called inactive; ? = inconclusive; · = no result shown. Only a selection was taken, and hits are over-represented in it overall.

SMILES	Bfl-1 A1 inh	UPR CHOP act	CHOP inhibitor	XBP1 UPR activ	CHOP confirm
CC(OC(=O)Cn1cc(C(F)(F)F)ccc1=O)C(=O)N(C)c1ccccc1 (stereo not given)	0.8	0.4	·	-1.2	·
CCOc1ccc(-c2n[nH]c(C)c2Oc2ccc(OC)cc2)c(O)c1	1.7	4.8	107.8*	5.8	88.4*
C=C(C)COc1ccc(-c2[nH]ncc2-c2ccccc2OC)c(O)c1	0.5	0.3	105.5*	-0.2	-35.6
COc1ccc(NC(=O)c2cc(-c3cc(C)cc(C)c3O)n[nH]2)cc1Cl	0.9	-0.3	103.5*	2.5	102.0*
CCN(CC)S(=O)(=O)c1cc(NC(=O)c2ccc3c(c2)NC(=O)C(C)S3)ccc1C (stereo not given)	-0.2	0.1	·	3.0	·
O=C(NCCCN1CCOCC1)c1cccc(NS(=O)(=O)c2ccc(Br)cc2)c1	-0.9	0.3	·	-0.3	·
CC(C)(C)OC(=O)C[C@H]1C/C=C\C[C@H](CC(=O)NCCO)C(=O)N2CCC[C@@H]2COC1=O	1.6	0.0	·	-0.9	·
CCC(=C(c1ccc(OC)cc1)c1ccc(OC)cc1)c1cn(CC(O)CN2CCN(C)CC2)c2ccccc12 (stereo not given)	-0.7	·	-21.2	·	·
COc1cc(OC)c(/C=N/NC(=O)c2ccc(NC(C)=O)cc2)cc1Br	·	1.8	104.0*	-2.3	-8.6
CCOc1ccc(-c2nc(N)ncc2Oc2ccccc2Br)c(O)c1	-0.3	-3.6	106.1*	-0.8	47.3
Cc1ccc(-c2cc(C(=O)N3CCN(C(=O)c4ccco4)CC3)[nH]n2)cc1C	-1.2	0.8	·	-1.4	·
CCC(=O)Nc1ccc2c(c1)N(C(C)=O)c1ccccc1CC2	-0.5	2.2	·	-1.3	·
CN1CCN(c2ccc(C(=O)NC3CCCCC3)cc2[N+](=O)[O-])CC1	0.8	-1.6	-8.0	4.3	·
COc1ccc(CNCCC(c2ccc(F)cc2)c2ccc(OC)cc2)cc1 (stereo not given)	0.4	-1.0	67.7	-2.9	·
Cc1cc(Cl)ccc1OCC(=O)N[C@@H](Cc1ccccc1)c1nc2ccccc2[nH]1	0.0	-1.3	107.8*	8.0	114.9*
Cc1ccc(OCC(=O)N2CCN(c3nnc(-c4ccc(C)cc4)c4ccccc34)CC2)cc1	·	2.7	97.4*	-2.1	74.6*
CCCCCc1c(C)nc(Nc2ccccc2)[nH]c1=O	0.5	-0.8	104.3*	-4.2	85.8*
O=C(CCN1C(=O)NC2(CCCC2)C1=O)Nc1cccc(S(=O)(=O)N2CCOCC2)c1	0.1	-1.2	·	-0.6	·
CCCCCCCCCCCCCCCC[n+]1ccc(/C=N/O)cc1	1.4	24.4	103.0*	7.6	124.8*
COc1ccc(/C=N\NC(=O)c2ccccc2OC)cc1COc1ccccc1C	0.4	0.0	·	-4.6	·
O=C(N/N=C/c1ccc([N+](=O)[O-])s1)c1cccc(Br)c1	0.0	-1.6	97.3*	1.0	61.2
N=C1/C(=C\c2ccc(-c3cccc(Cl)c3)o2)C(=O)N=C2SC=C(c3ccccc3)N12	-0.8	1.6	-4.6	2.4	·
Cc1nn(Cc2noc(C(=O)NCc3ccc4c(c3)OCO4)n2)c(C)c1Br	0.2	0.9	·	1.9	·
NC(=O)CC(NC(=O)Cc1ccc(Br)cc1)c1ccc(NCc2cc(F)ccc2F)c([N+](=O)[O-])c1 (stereo not given)	-1.1	-1.7	97.0*	-0.5	6.8
CC(=O)Nc1sc(N/N=C\c2ccccc2Cl)nc1-c1cccs1	-0.1	4.7	102.8*	3.6	3.0
SMILES	Bfl-1 A1 inh	UPR CHOP act	CHOP inhibitor	XBP1 UPR activ	CHOP confirm
O=C(CCl)Nc1cn(-c2ccccc2)nc1-c1ccccc1	0.6	5.9	106.8*	-4.7	105.7*
CCN=C(NCC)SC1CC(=O)N(c2cccc(OC)c2)C1=O (stereo not given)	0.3	0.7	-1.9	-4.7	·
COCCN1C(=O)N(c2ccc(OC)cc2)C(=O)C1CC(=O)Nc1cccc(F)c1 (stereo not given)	0.0	-1.4	·	0.3	·
CCOc1ccc(-c2cc(CCCC(=O)NCc3ccc(C)cc3)no2)cc1	-0.1	-2.6	96.3*	-2.6	78.0*
Cc1ccccc1OCC(O)CN1CCN(CC(O)COc2ccccc2C)CC1 (stereo not given)	-0.6	0.5	2.3	-0.6	·
CCc1cc(C(=O)Nc2nc(-c3ccccn3)cs2)sc1C	0.4	1.4	·	1.3	·
O=C(CCCNC(=O)c1ccc(Cl)cc1)Nc1nccs1	1.1	0.1	·	-2.2	·
COc1ccc(OC)c(N=c2ssnc2Cl)c1	0.0	1.4	106.8*	-0.2	-6.3
CCOc1ccc(NC(=O)CSc2nnc(NC(=O)C3CC3)s2)cc1	-0.4	-0.4	·	6.8	·
COc1ccc(OC)c(NC(=O)COC(=O)CCNc2ccccc2OC)c1	-0.6	0.5	·	-1.5	·
Cc1ccccc1N1CCN(C(=O)c2ccc(Oc3ccc(C(F)(F)F)cn3)cc2)CC1	0.3	-0.2	103.3*	-2.0	73.2*
O=C(Nc1nc(NC(=O)c2ccco2)n(-c2ccccc2)n1)c1ccccc1	-1.4	-0.6	106.3*	4.9	60.0
Nc1nc(NC(=O)c2ccccc2)nn1-c1ccccc1	0.2	-0.4	-12.0	5.3	·
Nc1c(C(=O)Nc2ccccc2)c2nc3ccccc3nc2n1CCCN1CCOCC1	-0.2	4.0	99.9*	1.1	39.2
O=C(COc1ccc(F)cc1)N1c2ccccc2CCc2ccccc21	1.1	-0.8	13.6	-0.3	·
NC(=O)CC(NC(=O)Cc1ccc(Br)cc1)c1ccc(NCCc2cccc(F)c2)c([N+](=O)[O-])c1 (stereo not given)	0.7	-1.5	-2.3	-3.0	·
CCOC(=O)N1CCC(NC(=O)CSCc2nc(-c3ccc(OCC)cc3)oc2C)CC1	0.3	0.7	·	-7.4	·
CC1=NN(c2ccccc2)C(=O)/C1=C\c1cn(-c2ccccc2)nc1C	0.0	0.0	-1.3	-2.6	·
CN1C(=O)/C(=C/c2cc(N=Nc3ccccc3)ccc2O)SC1=S	-0.3	-1.0	104.4*	-1.4	104.0*
CC(=O)OCCCNc1cc(Sc2nc3ccccc3s2)c2nonc2c1[N+](=O)[O-]	?	-10.3	109.0*	-6.5	13.3
O=C(Nc1ccccn1)c1cc2cc([N+](=O)[O-])ccc2s1	-6.0	13.2	47.9	12.6	·
COc1cccc(NC(=O)C2CCCN(S(=O)(=O)c3cccc4nsnc34)C2)c1 (stereo not given)	0.9	-0.9	67.9	-2.0	·
CCCCS(=O)CC(COc1ccc(Cl)cc1)OC(=O)c1ccccc1 (stereo not given)	1.2	-1.1	104.1*	-2.6	21.5
Cc1nn(Cc2ccc(Cl)cc2Cl)c(C)c1NC(=O)Cn1nc([N+](=O)[O-])c(Cl)c1C	3.9	0.8	100.1*	10.6	32.6

Compound activity as filed in PubChem.
